This is an account of results in ChEMBL document CHEMBL5346884, “Discovery, synthesis and mechanism study of 2,3,5-substituted [1,2,4]-thiadiazoles as covalent inhibitors targeting 3C-Like protease of SARS-CoV-2” (Eur J Med Chem, 2023).

Molecules are shown by their SMILES.

Series [1] concerns the target T1, Replicase polyprotein 1ab (Severe acute respiratory syndrome coronavirus 2, UniProt P0DTD1). Kind of series: Inhibition of full-length recombinant SARS-CoV-2 3CL protease expressed in Escherichia coli BL21 (DE3) cells using fluorogenic MCA-AVLQSGFR-Lys (Dnp)-Lys-NH2 substrate preincubated for 10 mins followed by substrate addition measured for 3.5 mins by FRET assay.

The test system of the next series is SARS-CoV-2. Nature of the series: Antiviral activity against SARS-CoV-2 infected in African green monkey Vero E6 cells assessed as reduction in viral replication incubated for 24 hrs by qRT-PCR analysis. Format: functional, organism-based. Conditions: Severe acute respiratory syndrome coronavirus 2, Vero C1008, 24 h. On the technique in general: Real-time PCR tracks product formation cycle by cycle.

A further series has as its system Vero C1008. Nature of the series: Cytotoxicity against African green monkey Vero E6 cells incubated for 24 hrs by WST-8 assay. Format: toxicity, cell-based. Conditions: chlorocebus sabaeus, vero c1008, 24 h. In short, it runs like this:
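Vero E6 cells grown in DMEM with 10% FBS at 37 °C, 5% CO₂. Compounds tested as 2-fold dilutions, 9 concentrations, in DMEM with 2% FBS, triplicate per concentration, for 24 h. WST-8 added and absorbance read at 450 nm after 0.5–1 h. Viability expressed relative to DMSO control.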
On the technique in general: Tetrazolium dyes change colour on reduction, which living cells bring about.

For series [2], the target named is T1, Replicase polyprotein 1ab. Kind of series: Binding affinity to CM5 chip-immobilised full-length recombinant SARS-CoV-2 3CL protease expressed in Escherichia coli BL21 (DE3) cells assessed as dissociation constant by SPR analysis. The gist of the method: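 SPR at 25 °C in HBS-EP (10 mM HEPES pH 7.4, 150 mM NaCl, 3.0 mM EDTA, 0.05% Tween-20) with 5% DMSO. Protease immobilised at 8000–10000 RU. Compounds were run as an eight-concentration series, with 240 s association and 200 s dissociation. Surface washed with 50% DMSO each cycle.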
For orientation: Surface plasmon resonance follows binding to a sensor surface in real time, without labels.

The target of series [3] is T1, Replicase polyprotein 1ab. Kind of series: Inhibition of full-length recombinant SARS-CoV-2 3CL protease expressed in Escherichia coli BL21 (DE3) cells using fluorogenic MCA-AVLQSGFR-Lys (Dnp)-Lys-NH2 substrate preincubated for 10 mins followed by substrate addition measured after 5 mins by FRET assay.
Another series deals with Chymotrypsin (Homo sapiens, UniProt Q99895+P17538+P40313+Q6GPI1). Nature of the series: Inhibition of chymotrypsin (unknown origin) using N-succinyl-AAPF-AMC as substrate preincubated for 10 mins followed by substrate addition measured for 10 mins by fluorescence based assay. It is filed as protein assay. The gist of the method: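 Chymotrypsin at 5 nM final with serially diluted compound in PBS pH 7.4, incubated 10 min. N-succinyl-AAPF-AMC added at 10 μM final. Fluorescence (ex 380/em 460 nm) read every 1 min for 10 min. Rates relative to DMSO.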

For a further series, the target named is Cathepsin B (Homo sapiens, UniProt P07858). Kind of series: Inhibition of human Cathepsin B using Z-RR-AMC as substrate preincubated for 30 mins followed by substrate addition measured for 10 mins by FRET assay. In short, it runs like this:
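Cathepsin B (0.25 units) with compound in 20 mM sodium acetate pH 5.5, 1 mM EDTA, 2 mM DTT, incubated 30 min at ambient temperature. Z-RR-AMC added at 1 μM final. Fluorescence (ex 340/em 440 nm) read every 1 min for 10 min. Rates relative to DMSO.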

For series [4], the target named is T1, Replicase polyprotein 1ab. Nature of the series: Inhibition of full-length recombinant SARS-CoV-2 3CL protease expressed in Escherichia coli BL21 (DE3) cells using fluorogenic MCA-AVLQSGFR-Lys (Dnp)-Lys-NH2 substrate preincubated for 10 mins followed by substrate addition measured immediately by FRET assay. The gist of the method: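 FRET assay: 50 nM protease (final) in 50 mM Tris–HCl pH 7.3, 1 mM EDTA, with serially diluted compound. Compound–enzyme preincubation was 10 min in the standard assay, and 0, 5, 10 or 20 min in the time-dependence test. Substrate added at 10 μM final. Fluorescence (ex 320/em 405 nm) read every 35 s for 3.5 min. Initial rates normalised to DMSO control.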

In a further series the target is Procathepsin L (Homo sapiens, UniProt P07711). Nature of the series: Inhibition of human Cathepsin L using Z-VVR-AMC as substrate measured for 10 mins by fluorescence based assay.
Series [5] addresses Replicase polyprotein 1ab (Severe acute respiratory syndrome coronavirus 2) (UniProt P0DTD1). Kind of series: Binding affinity to full-length recombinant SARS-CoV-2 3CL protease expressed in Escherichia coli BL21 (DE3) cells assessed as Gibbs free energy change by MM-GBSA method.
In series [6] the target is T1, Replicase polyprotein 1ab. Kind of series: Inhibition of SARS-CoV-2 PLpro using RLRGG-AMC substrate preincubated for 30 mins followed by substrate addition measured for 5 mins by fluorescence based assay. The gist of the method:
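PLpro at 50 nM with serially diluted compound in 50 mM HEPES pH 7.5, 0.1 mg/mL BSA, incubated 30 min. RLRGG-AMC added to 20 μM final. Fluorescence (ex 360/em 460 nm) read every 1 min for 5 min. Rates compared with DMSO control.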

In series [7] the target is T1, Replicase polyprotein 1ab. Kind of series: Inhibition of full-length recombinant SARS-CoV-2 3CL protease expressed in Escherichia coli BL21 (DE3) cells using fluorogenic MCA-AVLQSGFR-Lys (Dnp)-Lys-NH2 substrate preincubated for 10 mins followed by substrate addition measured after 20 mins by FRET assay.
Series [8] has as its target T1, Replicase polyprotein 1ab. Kind of series: Inhibition of full-length recombinant SARS-CoV-2 3CL protease expressed in Escherichia coli BL21 (DE3) cells using fluorogenic MCA-AVLQSGFR-Lys (Dnp)-Lys-NH2 substrate preincubated for 10 mins followed by substrate addition measured after 10 mins by FRET assay.

Sequence of Procathepsin L (P07711 whole entry): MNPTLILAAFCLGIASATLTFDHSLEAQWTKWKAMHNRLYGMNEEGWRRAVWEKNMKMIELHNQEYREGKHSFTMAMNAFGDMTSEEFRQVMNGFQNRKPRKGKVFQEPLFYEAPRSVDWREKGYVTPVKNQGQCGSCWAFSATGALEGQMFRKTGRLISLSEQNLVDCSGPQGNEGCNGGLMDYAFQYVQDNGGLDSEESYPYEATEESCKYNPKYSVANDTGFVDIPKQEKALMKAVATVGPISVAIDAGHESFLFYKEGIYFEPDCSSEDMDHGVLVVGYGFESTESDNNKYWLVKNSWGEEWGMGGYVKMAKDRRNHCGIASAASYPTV

The term IC50 denotes the midpoint of a concentration-inhibition curve. With `FC1(F)CC(/N=c2\nc(-c3ccccc3)n(-c3ccccc3)s2)C1`, the IC50 in series [1] stood at 323 nM.
`C/N=c1\nc(-c2ccc(Cl)cc2)n(-c2ccccc2)s1`: the IC50 in series [1] is 136 nM.
On the same count and under the same terms, for `C/N=c1\nc(-c2ccc(OC)cc2)n(-c2ccc(F)cc2)s1` the value was 373 nM.
By EC50 is commonly meant the midpoint of the concentration-response curve. By CC50 is commonly meant the concentration that lowers cell viability or growth by half. Regarding `C/N=c1\nc(-c2ccc(OC)cc2)n(-c2cc(F)c(F)c(F)c2)s1`, the IC50 in series [1] came out at 582 nM. Moreover, in the series with SARS-CoV-2, the EC50 is 9340 nM. Moreover, the CC50 in the series with Vero C1008 was more than 100000 nM.
For orientation: Kd means a measure of binding affinity in units of concentration. On to `C/N=c1\nc(-c2ccccc2)n(-c2ccccc2)s1`, for which the IC50 in [1] is 193 nM; in series [3], 302 nM; against Chymotrypsin it was more than 100000 nM; against Cathepsin B, more than 50000 nM; in series [4], 409 nM; on Procathepsin L, more than 100000 nM. The results for the IC50 in series [6], in series [7] and in series [8] were 655 nM, 191 nM and 206 nM, respectively. Besides, the Kd in [2] was determined as 798 nM. Further, the deltaG in series [5] is -13.9 kcal/mol.
As for `CN=C(S)N=C(Nc1ccccc1)c1ccccc1`, the IC50 in series [1] came to 40000 nM. Besides, in series [5], the deltaG was -11.4 kcal/mol.
Consider `C/N=c1\nc(-c2ccccc2)n(-c2ccc(F)cc2)s1`, for which, in series [1], the IC50 is 124 nM.
For `CCOc1ccc(-c2n/c(=N\C)sn2-c2ccc(F)cc2)cc1`, the IC50 in [1] worked out at 462 nM. In addition, in the series with SARS-CoV-2, the EC50 was 14800 nM. The compound further gave a CC50 in the series with Vero C1008 of more than 100000 nM.
For the compound `C/N=c1\nc(-c2ccc(F)cc2)n(-c2ccccc2)s1`, the IC50 in [1] was 118 nM; against Chymotrypsin, more than 100000 nM; on Cathepsin B it was more than 50000 nM; against Procathepsin L, more than 100000 nM; in [6], 448 nM. For the same compound, the EC50 with SARS-CoV-2 worked out at 7250 nM. In the series on Vero C1008, this compound showed a CC50 of more than 100000 nM.
`C/N=c1\nc(-c2ccc(OC)cc2)n(-c2ccccc2)s1`: the IC50 in series [1] amounted to 165 nM.
As for `c1ccc(-c2n/c(=N\C3CC3)sn2-c2ccccc2)cc1`, the IC50 in series [1] worked out at 143 nM.
